This note sets out measurements from ChEMBL document CHEMBL1146365, “Synthesis and biological evaluation of new N-(2-hydroxy-4(or 5)-nitro/aminophenyl)benzamides and phenylacetamides as antimicrobial agents” (2007).

Molecules are shown by their SMILES. Values after ≈ are worked out from the molar mass of the structure shown.

Assay [1] has as its system Candida albicans. Nature of the assay: Antifungal activity against Candida albicans isolate assessed after 48 hrs by serial dilution method. It is filed as functional. The method in brief:
(§1)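 Broth microdilution per CLSI M27-A in RPMI-1640 with L-glutamine, MOPS-buffered pH 7, with 2-fold compound dilutions. Yeasts were subcultured twice on SDA at 35 °C for 24–48 h. Inoculum was diluted from McFarland 0.5 to 10^4 cfu/ml, giving 10^3 cfu/ml in wells. Incubated 35 °C, humid chamber, 48 h, in triplicate. MIC = lowest concentration with no macroscopic growth.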

Assay [2] deals with Candida albicans. Nature of the assay: Antifungal activity against Candida albicans ATCC 10231 assessed after 48 hrs by serial dilution method. It is filed as functional. The settings on record: ATCC 10231, 48 h. Summed up:
as §1

Assay [3] relates to Klebsiella pneumoniae. Nature of the assay: Antibacterial activity against Klebsiella pneumoniae RSHM 574 assessed after 24 hrs by serial dilution method.
Assay [4] deals with Escherichia coli. Nature of the assay: Antibacterial activity against Escherichia coli isolate assessed after 24 hrs by serial dilution method. The assay is classed as functional. Summed up: (§2)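 Strains were subcultured twice on MHA at 37 °C overnight. Inoculum was diluted from McFarland 0.5 to 10^5 cfu/ml, giving 10^4 cfu/ml in wells. Solvent, medium and organism-only controls were included. Incubated 37 °C, humid chamber, 24 h, in triplicate. MIC = lowest concentration with no macroscopic growth.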

In assay [5] the test system is Pseudomonas aeruginosa. Nature of the assay: Antibacterial activity against Pseudomonas aeruginosa isolate assessed after 24 hrs by serial dilution method. The assay is classed as functional. The method in brief: as §2
The test system of assay [6] is Escherichia coli. Nature of the assay: Antibacterial activity against Escherichia coli ATCC assessed after 24 hrs by serial dilution method.
For assay [7], the system named is Staphylococcus aureus. As to the kind of experiment: Antibacterial activity against Staphylococcus aureus ATCC 25923 assessed after 24 hrs by serial dilution method. It is filed as functional. The following applies: ATCC 25923, 24 h. Summed up: as §2
Assay [8] has as its system Bacillus subtilis. As to the kind of experiment: Antibacterial activity against drug-resistant Bacillus subtilis assessed after 24 hrs by serial dilution method.
Assay [9] relates to Staphylococcus aureus. Nature of the assay: Antibacterial activity against drug-resistant Staphylococcus aureus assessed after 24 hrs by serial dilution method.
The test system of assay [10] is Pseudomonas aeruginosa. As to the kind of experiment: Antibacterial activity against Pseudomonas aeruginosa ATCC […] assessed after 24 hrs by serial dilution method.
Assay [11] concerns Klebsiella pneumoniae. Nature of the assay: Antibacterial activity against Klebsiella pneumoniae isolate assessed after 24 hrs by serial dilution method. The assay is classed as functional. Summed up:
as §2

The test system of assay [12] is Bacillus subtilis. As to the kind of experiment: Antibacterial activity against Bacillus subtilis ATCC 6633 assessed after 24 hrs by serial dilution method. The following applies: ATCC 6633, 24 h. It is filed as functional. The method in brief:
as §2

In general, MIC refers to the smallest concentration in the dilution series that meets the test's criterion for growth inhibition. A low value points to inhibition by little substance. In the assay on Candida albicans [1], `C[C@@H]1[C@H](O)[C@@H](C)/C=C/C=C/C=C/C=C/C=C/C=C/C=C/[C@H](O[C@@H]2O[C@H](C)[C@@H](O)[C@H](N)[C@@H]2O)C[C@@H]2O[C@](O)(C[C@@H](O)C[C@@H](O)[C@H](O)CC[C@@H](O)C[C@@H](O)CC(=O)O[C@H]1C)C[C@H](O)[C@H]2C(=O)O` [AMPHOTERICIN B] displayed an MIC of 128 µg/mL (≈ 139 µM).

On to `OC(Cn1cncn1)(Cn1cncn1)c1ccc(F)cc1F` [FLUCONAZOLE], for which the minimum inhibitory concentration (MIC) was 4 µg/mL (≈ 13.1 µM) in the assay with Candida albicans [2] and 512 µg/mL (≈ 1670 µM) with Candida albicans [1].

For the compound `O=C(Nc1ccc([N+](=O)[O-])cc1O)c1ccccc1`, the MIC came to 125 µg/mL (≈ 484 µM) in the assay on Klebsiella pneumoniae [3]; 250 µg/mL (≈ 968 µM) against Escherichia coli [4]; 250 µg/mL (≈ 968 µM) against Pseudomonas aeruginosa [5]; 62.5 µg/mL (≈ 242 µM) in the assay on Candida albicans [2]; 125 µg/mL (≈ 484 µM) against Escherichia coli [6]; 62.5 µg/mL (≈ 242 µM) with Staphylococcus aureus [7]. In addition, the MIC was found to be 31.2 µg/mL (≈ 121 µM) against Bacillus subtilis [8]; 125 µg/mL (≈ 484 µM) against Staphylococcus aureus [9]; 125 µg/mL (≈ 484 µM) in the assay on Candida albicans [1]; 125 µg/mL (≈ 484 µM) against Pseudomonas aeruginosa [10]; 250 µg/mL (≈ 968 µM) against Klebsiella pneumoniae [11]; 31.2 µg/mL (≈ 121 µM) with Bacillus subtilis [12].

As to `Nc1ccc(O)c(NC(=O)c2ccccc2)c1`, the MIC against Klebsiella pneumoniae [3] amounted to 125 µg/mL (≈ 548 µM); with Escherichia coli [4] it was 250 µg/mL (≈ 1100 µM); against Pseudomonas aeruginosa [5], 250 µg/mL (≈ 1100 µM); against Candida albicans [2] it was 125 µg/mL (≈ 548 µM); against Escherichia coli [6] it was 125 µg/mL (≈ 548 µM); against Staphylococcus aureus [7], 31.2 µg/mL (≈ 137 µM). For the same compound, the MIC came out at 62.5 µg/mL (≈ 274 µM) against Bacillus subtilis [8]; 31.2 µg/mL (≈ 137 µM) against Staphylococcus aureus [9]; 125 µg/mL (≈ 548 µM) in the assay with Candida albicans [1]; 125 µg/mL (≈ 548 µM) against Pseudomonas aeruginosa [10]; 250 µg/mL (≈ 1100 µM) in the assay on Klebsiella pneumoniae [11]; 15.6 µg/mL (≈ 68.3 µM) against Bacillus subtilis [12].

As for `Nc1ccc(NC(=O)Cc2ccc(Cl)cc2)c(O)c1`, the MIC in the assay on Klebsiella pneumoniae [3] was found to be 125 µg/mL (≈ 452 µM); against Escherichia coli [4], 125 µg/mL (≈ 452 µM); against Pseudomonas aeruginosa [5], 125 µg/mL (≈ 452 µM); against Candida albicans [2], 125 µg/mL (≈ 452 µM); against Escherichia coli [6], 125 µg/mL (≈ 452 µM); against Staphylococcus aureus [7] it was 62.5 µg/mL (≈ 226 µM). Besides, the MIC in the assay on Bacillus subtilis [8] was determined as 62.5 µg/mL (≈ 226 µM); with Staphylococcus aureus [9], 31.2 µg/mL (≈ 113 µM); against Candida albicans [1], 125 µg/mL (≈ 452 µM); against Pseudomonas aeruginosa [10], 125 µg/mL (≈ 452 µM); with Klebsiella pneumoniae [11] it was 250 µg/mL (≈ 903 µM); against Bacillus subtilis [12], 250 µg/mL (≈ 903 µM).

On to `O=C(Nc1cc([N+](=O)[O-])ccc1O)c1ccc(F)cc1`, for which the MIC against Klebsiella pneumoniae [3] turned out to be 31.2 µg/mL (≈ 113 µM); with Escherichia coli [4], 125 µg/mL (≈ 453 µM); against Pseudomonas aeruginosa [5], 125 µg/mL (≈ 453 µM); against Candida albicans [2], 62.5 µg/mL (≈ 226 µM); in the assay on Escherichia coli [6], 125 µg/mL (≈ 453 µM); in the assay on Staphylococcus aureus [7], 7.8 µg/mL (≈ 28.2 µM). Moreover, the MIC was 62.5 µg/mL (≈ 226 µM) in the assay on Bacillus subtilis [8]; 15.6 µg/mL (≈ 56.5 µM) against Staphylococcus aureus [9]; 62.5 µg/mL (≈ 226 µM) against Candida albicans [1]; 62.5 µg/mL (≈ 226 µM) against Pseudomonas aeruginosa [10]; 125 µg/mL (≈ 453 µM) in the assay with Klebsiella pneumoniae [11]; 3.9 µg/mL (≈ 14.1 µM) in the assay with Bacillus subtilis [12].

As to `CC1(C)S[C@@H]2[C@H](NC(=O)[C@H](N)c3ccccc3)C(=O)N2[C@H]1C(=O)O.O.O.O` [AMPICILLIN TRIHYDRATE], the MIC in the assay with Klebsiella pneumoniae [3] was 1020 µg/mL; in the assay on Escherichia coli [4], 500 µg/mL; in the assay on Pseudomonas aeruginosa [5], 2 µg/mL; against Escherichia coli [6], greater than 4100 µg/mL; with Staphylococcus aureus [7], 64 µg/mL; against Bacillus subtilis [8] it was 8 µg/mL. The MIC in the assay on Staphylococcus aureus [9] was greater than 4100 µg/mL; in the assay on Pseudomonas aeruginosa [10], 4 µg/mL; in the assay with Klebsiella pneumoniae [11], 256 µg/mL; with Bacillus subtilis [12], 16 µg/mL.

In the case of `CC1COc2c(N3CCN(C)CC3)c(F)cc3c(=O)c(C(=O)O)cn1c23` (stereo not drawn) [OFLOXACIN], the MIC with Klebsiella pneumoniae [3] was 64 µg/mL (≈ 177 µM); against Escherichia coli [4], 32 µg/mL (≈ 88.6 µM); against Staphylococcus aureus [7] it was greater than 4100 µg/mL; with Bacillus subtilis [8], 32 µg/mL (≈ 88.6 µM); against Staphylococcus aureus [9], greater than 4100 µg/mL; with Pseudomonas aeruginosa [10] it was 8 µg/mL (≈ 22.1 µM). In addition, the results for the MIC in the assay on Klebsiella pneumoniae [11] and in the assay with Bacillus subtilis [12] were 64 µg/mL (≈ 177 µM) and greater than 4100 µg/mL, respectively.

As for `Nc1ccc(O)c(NC(=O)Cc2ccc(F)cc2)c1`, the minimal inhibitory concentration (MIC) in the assay with Escherichia coli [4] came to 250 µg/mL (≈ 961 µM); against Pseudomonas aeruginosa [5], 250 µg/mL (≈ 961 µM); against Candida albicans [2], 250 µg/mL (≈ 961 µM); against Staphylococcus aureus [7], 62.5 µg/mL (≈ 240 µM); in the assay with Candida albicans [1] it was 125 µg/mL (≈ 480 µM); against Klebsiella pneumoniae [11] it was 250 µg/mL (≈ 961 µM). This compound also gave an MIC with Bacillus subtilis [12] of 15.6 µg/mL (≈ 59.9 µM).

For `Cc1ccc(CC(=O)Nc2cc(N)ccc2O)cc1`, the minimum inhibitory concentration (MIC) in the assay on Escherichia coli [4] came to 250 µg/mL (≈ 975 µM); in the assay on Pseudomonas aeruginosa [5], 250 µg/mL (≈ 975 µM); against Candida albicans [2], 125 µg/mL (≈ 488 µM); with Staphylococcus aureus [7], 31.2 µg/mL (≈ 122 µM); against Candida albicans [1] it was 125 µg/mL (≈ 488 µM); against Klebsiella pneumoniae [11], 250 µg/mL (≈ 975 µM). The compound also came in with an MIC in the assay with Bacillus subtilis [12] of 15.6 µg/mL (≈ 60.9 µM).
